Source: ChEMBL document CHEMBL1671716, “Antimicrobial susceptibility patterns for recent clinical isolates of anaerobic bacteria in South Korea” (2010)
Values after ≈ are worked out from the molar mass of the structure shown.

Legend:
Finegoldia magna [1] = test: Antimicrobial activity against Finegoldia magna assessed as percent susceptible isolates after 48 hrs by agar dilution method; assay type: functional
In short: (§1)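 CLSI agar dilution (M11-A7); inoculum 10^5 CFU applied by replicator; plates incubated anaerobically 48 h at 37°C. For piperacillin-tazobactam, tazobactam held constant at 4 μg/ml.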

Clostridioides difficile = test: Antimicrobial activity against Clostridium difficile assessed as percent susceptible isolates after 48 hrs by agar dilution method; assay type: functional
Finegoldia magna [2] = test: Antimicrobial activity against Finegoldia magna assessed as percent resistant isolates after 48 hrs by agar dilution method; assay type: functional
In short: (§2)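 CLSI agar dilution on recent Korean clinical anaerobe isolates. Inoculum 10^5 CFU per spot by replicator. Plates incubated in an anaerobic chamber at 37°C for 48 h. For piperacillin plus tazobactam, tazobactam was held constant at 4 μg/ml. Resistance and susceptibility rates derived from MICs.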

Bacteroides fragilis [3] = test: Antimicrobial activity against Bacteroides fragilis assessed as percent susceptible isolates after 48 hrs by agar dilution method; assay type: functional
Actinomyces naeslundii [4] = test: Antimicrobial activity against Actinomyces naeslundii assessed as percent resistant isolates after 48 hrs by agar dilution method; assay type: functional; in short: as §2
Schaalia odontolytica [5] = test: Antimicrobial activity against Actinomyces odontolyticus assessed as percent susceptible isolates after 48 hrs by agar dilution method; assay type: functional
Eubacterium sp. = test: Antimicrobial activity against Eubacterium sp. assessed as percent susceptible isolates after 48 hrs by agar dilution method; assay type: functional; in short: as §1
Fusobacterium mortiferum = test: Antimicrobial activity against Fusobacterium mortiferum after 48 hrs by agar dilution method; assay type: functional; in short: as §1
[6] = system: Porphyromonas asaccharolytica; test: Antimicrobial activity against Porphyromonas asaccharolytica after 48 hrs by agar dilution method; assay type: functional; in short: as §1
Anaerococcus prevotii = test: Antimicrobial activity against Anaerococcus prevotii assessed as percent susceptible isolates after 48 hrs by agar dilution method; assay type: functional
[7] = system: Bifidobacterium adolescentis; test: Antimicrobial activity against Bifidobacterium adolescentis after 48 hrs by agar dilution method; assay type: functional
In short: (§3)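 MICs on clinical anaerobe isolates by the CLSI agar dilution method. Inoculum of 10^5 CFU applied with a Steers replicator. Plates incubated 48 h at 37°C in an anaerobic chamber.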

Fusobacterium necrogenes = test: Antimicrobial activity against Fusobacterium necrogenes after 48 hrs by agar dilution method; assay type: functional; in short: as §1
Prevotella bivia = test: Antimicrobial activity against Prevotella bivia after 48 hrs by agar dilution method; assay type: functional; in short: as §1
[8] = system: Peptoniphilus asaccharolyticus; test: Antimicrobial activity against Peptoniphilus asaccharolyticus assessed as percent susceptible isolates after 48 hrs by agar dilution method; assay type: functional; in short: as §1
[9] = system: Bacteroides thetaiotaomicron; test: Antimicrobial activity against Bacteroides thetaiotaomicron after 48 hrs by agar dilution method; assay type: functional; in short: as §3
Eggerthella lenta = test: Antimicrobial activity against Eubacterium lentum assessed as percent resistant isolates after 48 hrs by agar dilution method; assay type: functional; in short: as §2
Schaalia meyeri = test: Antimicrobial activity against Actinomyces meyeri after 48 hrs by agar dilution method; assay type: functional; in short: as §3
Actinomyces naeslundii [10] = test: Antimicrobial activity against Actinomyces naeslundii after 48 hrs by agar dilution method; assay type: functional; in short: as §3
Bacteroides ovatus = test: Antimicrobial activity against Bacteroides ovatus assessed as percent susceptible isolates after 48 hrs by agar dilution method; assay type: functional
[11] = system: Parabacteroides distasonis; test: Antimicrobial activity against Bacteroides distasonis assessed as percent susceptible isolates after 48 hrs by agar dilution method; assay type: functional
[12] = system: Peptoniphilus asaccharolyticus; test: Antimicrobial activity against Peptoniphilus asaccharolyticus assessed as percent resistant isolates after 48 hrs by agar dilution method; assay type: functional; in short: as §2
Prevotella buccae = test: Antimicrobial activity against Prevotella buccae assessed as percent resistant isolates after 48 hrs by agar dilution method; assay type: functional, Segatella buccae; in short: as §2
Phocaeicola vulgatus [13] = test: Antimicrobial activity against Bacteroides vulgatus after 48 hrs by agar dilution method; assay type: functional; in short: as §3
Prevotella intermedia = test: Antimicrobial activity against Prevotella intermedia assessed as percent resistant isolates after 48 hrs by agar dilution method; assay type: functional; in short: as §2
Phocaeicola vulgatus [14] = test: Antimicrobial activity against Bacteroides vulgatus assessed as percent resistant isolates after 48 hrs by agar dilution method; assay type: functional; in short: as §2
Hoylesella oralis = test: Antimicrobial activity against Prevotella oralis after 48 hrs by agar dilution method; assay type: functional; in short: as §1
Schaalia odontolytica [15] = test: Antimicrobial activity against Actinomyces odontolyticus after 48 hrs by agar dilution method; assay type: functional; in short: as §3
[16] = system: Parabacteroides distasonis; test: Antimicrobial activity against Bacteroides distasonis assessed as percent resistant isolates after 48 hrs by agar dilution method; assay type: functional; in short: as §2
Bacteroides caccae = test: Antimicrobial activity against Bacteroides caccae assessed as percent resistant isolates after 48 hrs by agar dilution method; assay type: functional; in short: as §2
Bacteroides fragilis [17] = test: Antimicrobial activity against Bacteroides fragilis after 48 hrs by agar dilution method; assay type: functional; in short: as §3

| SMILES | Activity (Finegoldia magna [1]) [%] | Activity (Clostridioides difficile) [%] | Activity (Finegoldia magna [2]) [%] | Activity (Bacteroides fragilis [3]) [%] | Activity (Actinomyces naeslundii [4]) [%] | Activity (Schaalia odontolytica [5]) [%] | Activity (Eubacterium sp.) [%] | MIC (Fusobacterium mortiferum) [µg/mL] | MIC [6] [µg/mL] | Activity (Anaerococcus prevotii) [%] | MIC50 [7] [µg/mL] | MIC90 [7] [µg/mL] | MIC (Fusobacterium necrogenes) [µg/mL] | MIC50 (Prevotella bivia) [µg/mL] | MIC90 (Prevotella bivia) [µg/mL] | Activity [8] [%] | MIC50 [9] [µg/mL] | MIC90 [9] [µg/mL] | Activity (Eggerthella lenta) [%] | MIC50 (Schaalia meyeri) [µg/mL] | other results |
| --- | --- | --- | --- | --- | --- | --- | --- | --- | --- | --- | --- | --- | --- | --- | --- | --- | --- | --- | --- | --- | --- |
| C[C@@H](O)[C@H]1C(=O)N2C(C(=O)O)=C(SCCNC=N)C[C@H]12 [IMIPENEM ANHYDROUS] | 100 | 58 | 0 | 98 | 0 | 100 | 100 | 0.02 (≈ 0.0668 µM) | 0.02 (≈ 0.0668 µM) | 100 | 0.06 (≈ 0.2 µM) | 0.5 (≈ 1.67 µM) | 0.02 (≈ 0.0668 µM) | 0.06 (≈ 0.2 µM) | 0.5 (≈ 1.67 µM) | 100 | 0.5 (≈ 1.67 µM) | 4 (≈ 13.4 µM) | 0 | 0.06 (≈ 0.2 µM) | MIC90 (Schaalia meyeri): 0.5 µg/mL (≈ 1.67 µM); MIC50 (Actinomyces naeslundii [10]): 0.06 µg/mL (≈ 0.2 µM); MIC90 (Actinomyces naeslundii [10]): 0.5 µg/mL (≈ 1.67 µM); Activity (Bacteroides ovatus): 95%; Activity [11]: 95%; Activity [12]: 0%; Activity (Prevotella buccae): 0%; MIC50 (Phocaeicola vulgatus [13]): 0.5 µg/mL (≈ 1.67 µM); MIC90 (Phocaeicola vulgatus [13]): 4 µg/mL (≈ 13.4 µM); Activity (Prevotella intermedia): 0%; Activity (Phocaeicola vulgatus [14]): 4%; MIC50 (Hoylesella oralis): 0.06 µg/mL (≈ 0.2 µM); MIC90 (Hoylesella oralis): 0.5 µg/mL (≈ 1.67 µM); MIC50 (Schaalia odontolytica [15]): 0.06 µg/mL (≈ 0.2 µM); MIC90 (Schaalia odontolytica [15]): 0.5 µg/mL (≈ 1.67 µM); Activity [16]: 4%; Activity (Bacteroides caccae): 4%; MIC50 (Bacteroides fragilis [17]): 0.125 µg/mL (≈ 0.418 µM); MIC90 (Bacteroides fragilis [17]): 1 µg/mL (≈ 3.34 µM) |
| C[C@@H](O)[C@H]1C(=O)N2C(C(=O)O)=C(S[C@@H]3CN[C@H](C(=O)N(C)C)C3)[C@H](C)[C@H]12 [MEROPENEM] | 100 | 100 | 0 | 92 | 8 | 92 | 92 | 0.008 (≈ 0.0209 µM) | 0.008 (≈ 0.0209 µM) | 100 | 0.125 (≈ 0.326 µM) | 2 (≈ 5.22 µM) | 0.008 (≈ 0.0209 µM) | 0.125 (≈ 0.326 µM) | 0.5 (≈ 1.3 µM) | 100 | 0.25 (≈ 0.652 µM) | 2 (≈ 5.22 µM) | 8 | 0.125 (≈ 0.326 µM) | MIC90 (Schaalia meyeri): 2 µg/mL (≈ 5.22 µM); MIC50 (Actinomyces naeslundii [10]): 0.125 µg/mL (≈ 0.326 µM); MIC90 (Actinomyces naeslundii [10]): 2 µg/mL (≈ 5.22 µM); Activity (Bacteroides ovatus): 98%; Activity [11]: 98%; Activity [12]: 0%; Activity (Prevotella buccae): 0%; MIC50 (Phocaeicola vulgatus [13]): 0.25 µg/mL (≈ 0.652 µM); MIC90 (Phocaeicola vulgatus [13]): 2 µg/mL (≈ 5.22 µM); Activity (Prevotella intermedia): 0%; Activity (Phocaeicola vulgatus [14]): 0%; MIC50 (Hoylesella oralis): 0.125 µg/mL (≈ 0.326 µM); MIC90 (Hoylesella oralis): 0.5 µg/mL (≈ 1.3 µM); MIC50 (Schaalia odontolytica [15]): 0.125 µg/mL (≈ 0.326 µM); MIC90 (Schaalia odontolytica [15]): 2 µg/mL (≈ 5.22 µM); Activity [16]: 0%; Activity (Bacteroides caccae): 0%; MIC50 (Bacteroides fragilis [17]): 0.125 µg/mL (≈ 0.326 µM); MIC90 (Bacteroides fragilis [17]): 4 µg/mL (≈ 10.4 µM) |
